Experimental data from paper PMC5569649 (Clinical Drug Investigation, 2017).
Structures can show the parent of a compound that is named as a salt. Non-standard residues stand in square brackets, D forms with d. Residues, ends and D or L forms follow the SMILES beside them. *: point of attachment. dPhe(4-NHCONH2) = NC(=O)Nc1ccc(C[C@@H](N)C(=O)O)cc1; Dihydroorotyl(S) = O=C1C[C@@H](C(=O)*)NC(=O)N1; dPhe(4-Cl) = N[C@H](Cc1ccc(Cl)cc1)C(=O)O; Phe(4-NH2) = Nc1ccc(C[C@H](N)C(=O)O)cc1; d2Nal = N[C@H](Cc1ccc2ccccc2c1)C(=O)O; Lys(iPr) = CC(C)NCCCC[C@H](N)C(=O)O; d3Pal = N[C@H](Cc1cccnc1)C(=O)O

Assays:
[1] = test system: QT interval / cardiac repolarisation in healthy men; test: Thorough QT/QTc study, 12-lead ECG, QTcF; type: in vivo; conditions: for No. of subjects with ΔQTcF >30 ms / No. of subjects with ΔQTcF >60 ms / No. of subjects with ΔQTcF ≤30 ms / No. of subjects with QTcF >450 ms / No. of subjects with QTcF >480 ms / No. of subjects with QTcF >500 ms / No. of subjects with QTcF ≤450 ms: categorical analysis, degarelix n = 76, moxifloxacin n = 78; for No. of subjects with ΔQTcF >30 ms / No. of subjects with ΔQTcF >60 ms / No. of subjects with ΔQTcF ≤30 ms: change from baseline
[2] = test system: healthy men; test: Safety assessments; type: in vivo
In short: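 Six-sequence crossover of iv test compound, iv placebo and oral moxifloxacin, with 7–10 day washouts. Adverse events, 12-lead ECG and vital signs were monitored throughout. Clinical chemistry, haematology and urinalysis were run by a central laboratory. Adverse event was defined as any untoward medical occurrence in a participant.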

[3] = Degarelix plasma concentration; type: in vivo, healthy men
In short: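 Single 60-min iv infusion of 2.8 mg in 5% glucose. Plasma sampled predose and at 30, 60, 90, 120, 150, 180 min, 6, 12 and 24 h after infusion start. Assay: validated solid-phase extraction with LC–MS/MS, quantification range 0.500–100 ng/mL (up to 500 ng/mL after dilution), precision and bias within 10%. Parameters from noncompartmental analysis; values below LLOQ or missing were excluded.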

[4] = test system: human ether-a-go-go-related gene (hERG) channel; conditions: preclinical investigations; ref Ferring Pharmaceuticals, unpublished data; cited from earlier work
[5] = test system: human GnRH receptor; conditions: cited from earlier work
[6] = cited from earlier work

| SMILES | No. of subjects with ΔQTcF >30 ms [1] | No. of subjects with ΔQTcF >60 ms [1] | No. of subjects with ΔQTcF ≤30 ms [1] | No. of subjects with QTcF >450 ms [1] | No. of subjects with QTcF >480 ms [1] | No. of subjects with QTcF >500 ms [1] | No. of subjects with QTcF ≤450 ms [1] | Number of AEs reported ([2]; after each treatment) | other results |
| --- | --- | --- | --- | --- | --- | --- | --- | --- | --- |
| CC(=O)N[C@H](Cc1ccc2ccccc2c1)C(=O)N[C@H](Cc1ccc(Cl)cc1)C(=O)N[C@H](Cc1cccnc1)C(=O)N[C@@H](CO)C(=O)N[C@@H](Cc1ccc(NC(=O)[C@@H]2CC(=O)NC(=O)N2)cc1)C(=O)N[C@H](Cc1ccc(NC(N)=O)cc1)C(=O)N[C@@H](CC(C)C)C(=O)N[C@@H](CCCCNC(C)C)C(=O)N1CCC[C@H]1C(=O)N[C@H](C)C(N)=O [degarelix] (Ac-[d2Nal][dPhe(4-Cl)][d3Pal]S[Phe(4-NH2)](Dihydroorotyl(S))[dPhe(4-NHCONH2)]L[Lys(iPr)]P[dA]-NH2) | 3 (4%) n (%) | 0 n (%) | 73 (96%) n (%) | 0 n (%) | 0 n (%) | 0 n (%) | 76 (100%) n (%) | 27 | One-sided 95% upper confidence boundaries for ΔΔQTcF at any of the nine timepoints ([1]; degarelix 2.8 mg iv over 60 min, 24-h period after start of infusion): ≤ 10 ms; Mean maximum baseline-corrected difference versus placebo in QTcF ([1]; degarelix 2.8 mg iv over 60 min, time-matched): < 4 ms; Slope of concentration-response effect on QTcF compared with placebo ([1]; repeated measures ANCOVA, 677 observations from 79 subjects): slightly negative slope; Intensity of AEs ([2]; after degarelix treatment): mild intensity; Mean changes in placebo-corrected HR, PR and QRS durations ([2]; degarelix 2.8 mg iv): did not show any clinically relevant results; Degarelix concentration at 24 h relative to Cmax ([3]; 24 h after start of degarelix 2.8 mg iv administration): < 10%; Cmax ([3]; male, human, plasma, iv, 2.8 mg): 222 ng/mL; Median maximal degarelix plasma concentration ([3]; single dose 2.8 mg infused iv over 60 min at constant rate): approximately 220 ng/mL; Effect on hERG channel [4]: no effect; Affinity and selectivity towards the human GnRH receptor [5]: high affinity and selectivity; Median peak concentration ([6]; single subcutaneous administration of 240 mg, prostate cancer): 66 ng/mL; Half-life ([6]; subcutaneous administration, slow-release phase from in situ depot): several weeks |
| COc1c(N2C[C@@H]3CCCN[C@@H]3C2)c(F)cc2c(=O)c(C(=O)O)cn(C3CC3)c12 [moxifloxacin, moxifloxacin hydrochloride] | 15 (19%) n (%) | 0 n (%) | 63 (81%) n (%) | 2 (3%) n (%) | 0 n (%) | 0 n (%) | 76 (97%) n (%) | 29 | QTc prolongation produced by positive control ([1]; moxifloxacin 400 mg oral): ≥ 5 ms; Lower bound of 98.3% CI for ΔΔQTcF (moxifloxacin vs placebo) ([1]; moxifloxacin 400 mg single oral dose, at 2.5, 3 and 6 h, assay sensitivity): exceeded 5 ms; Subjects reporting AEs ([2]; 80 subjects randomised, after each treatment): 22 (28%) n (%) |
